How the values were obtained:
[1] = target: Insulin-like growth factor-binding protein 3 (Homo sapiens, UniProt P17936); test: Inhibitory activity against Insulin-like growth factor binding protein 3
Method in brief: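 IGFBP-3 purified from human plasma (0.5 pmol, 2.5 nM added) incubated 2 h at room temperature with [125I]hIGF-I (30,000 cpm) and compound in 0.02% NP-40/PBS pH 7.2, in duplicate. Complex precipitated with ice-cold 20% BSA plus 20% PEG-8000 and centrifuged; pellet counted by γ-counter. Ki calculated from inhibition of binding.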

[2] = target: T1, Insulin-like growth factor-binding protein 6 (Homo sapiens, UniProt P24592); test: The compound was tested for binding affinity against Insulin-like growth factor binding protein 6
T1 sequence (P24592 whole entry): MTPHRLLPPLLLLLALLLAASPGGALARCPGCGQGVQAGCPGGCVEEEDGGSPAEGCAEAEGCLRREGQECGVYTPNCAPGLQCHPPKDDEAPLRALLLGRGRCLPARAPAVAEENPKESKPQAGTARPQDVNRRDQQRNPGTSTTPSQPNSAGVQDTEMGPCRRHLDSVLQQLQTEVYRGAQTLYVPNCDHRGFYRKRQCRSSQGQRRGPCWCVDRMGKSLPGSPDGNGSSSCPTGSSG
Method in brief: (§1)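 Human IGFBP-1, -2, -4, -5 or -6 expressed in Sf9 insect cells (baculovirus), purified on hIGF-II affinity column then reversed-phase HPLC. 0.5 pmol binding protein incubated with [125I]hIGF-I (30,000 cpm) and increasing compound concentrations, 2 h at room temperature, in 0.02% NP-40/PBS pH 7.2, in duplicate. Complex precipitated with BSA/PEG; pellet radioactivity counted to give dose–response curves.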

[3] = target: T2, Insulin-like growth factor-binding protein 1 (Homo sapiens, UniProt P08833); test: The compound was tested for binding affinity against insulin-like growth factor binding protein 1; method in brief: as §1
T2 sequence (P08833 whole entry): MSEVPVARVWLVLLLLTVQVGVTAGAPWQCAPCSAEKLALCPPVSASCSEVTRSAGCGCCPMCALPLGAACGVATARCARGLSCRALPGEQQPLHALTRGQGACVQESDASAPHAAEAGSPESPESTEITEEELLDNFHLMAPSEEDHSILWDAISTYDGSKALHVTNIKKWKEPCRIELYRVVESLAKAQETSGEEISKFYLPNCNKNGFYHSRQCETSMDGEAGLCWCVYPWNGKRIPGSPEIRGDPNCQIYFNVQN

[4] = target: T3, Insulin-like growth factor-binding protein 4 (Homo sapiens, UniProt P22692); test: The compound was tested for binding affinity against Insulin-like growth factor binding protein 4; method in brief: as §1
T3 sequence (P22692 whole entry): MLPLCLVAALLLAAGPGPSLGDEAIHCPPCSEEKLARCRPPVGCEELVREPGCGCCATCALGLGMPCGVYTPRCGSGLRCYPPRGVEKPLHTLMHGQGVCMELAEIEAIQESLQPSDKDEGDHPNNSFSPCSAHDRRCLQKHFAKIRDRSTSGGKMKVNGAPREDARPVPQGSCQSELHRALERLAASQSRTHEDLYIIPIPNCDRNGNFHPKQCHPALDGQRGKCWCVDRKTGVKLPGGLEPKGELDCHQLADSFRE

[5] = target: Insulin-like growth factor-binding protein 5 (Homo sapiens, UniProt P24593); test: The compound was tested for binding affinity against Insulin-like growth factor binding protein 5; method in brief: as §1
Chain of Insulin-like growth factor-binding protein 5 (P24593 whole entry): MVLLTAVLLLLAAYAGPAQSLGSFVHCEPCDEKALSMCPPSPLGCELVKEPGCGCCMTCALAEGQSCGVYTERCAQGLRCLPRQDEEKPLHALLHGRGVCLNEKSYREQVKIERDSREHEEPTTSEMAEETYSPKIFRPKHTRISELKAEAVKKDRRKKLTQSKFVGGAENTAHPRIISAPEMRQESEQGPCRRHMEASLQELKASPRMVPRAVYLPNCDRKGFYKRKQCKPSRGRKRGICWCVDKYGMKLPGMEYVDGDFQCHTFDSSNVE

[6] = target: T4, Insulin-like growth factor-binding protein 2 (Homo sapiens, UniProt P18065); test: The compound was tested for binding affinity against insulin-like growth factor binding protein 2; method in brief: as §1
T4 sequence (P18065 whole entry): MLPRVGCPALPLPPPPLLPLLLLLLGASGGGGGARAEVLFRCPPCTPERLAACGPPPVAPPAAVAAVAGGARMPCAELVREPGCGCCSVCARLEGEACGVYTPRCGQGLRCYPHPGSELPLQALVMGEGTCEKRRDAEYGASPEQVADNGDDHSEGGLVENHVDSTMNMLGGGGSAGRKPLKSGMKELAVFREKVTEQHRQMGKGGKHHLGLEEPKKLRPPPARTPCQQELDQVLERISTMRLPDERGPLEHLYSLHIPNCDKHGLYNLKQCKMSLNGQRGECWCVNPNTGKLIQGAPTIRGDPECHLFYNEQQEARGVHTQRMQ

Chain of Insulin-like growth factor-binding protein 3 (P17936 whole entry): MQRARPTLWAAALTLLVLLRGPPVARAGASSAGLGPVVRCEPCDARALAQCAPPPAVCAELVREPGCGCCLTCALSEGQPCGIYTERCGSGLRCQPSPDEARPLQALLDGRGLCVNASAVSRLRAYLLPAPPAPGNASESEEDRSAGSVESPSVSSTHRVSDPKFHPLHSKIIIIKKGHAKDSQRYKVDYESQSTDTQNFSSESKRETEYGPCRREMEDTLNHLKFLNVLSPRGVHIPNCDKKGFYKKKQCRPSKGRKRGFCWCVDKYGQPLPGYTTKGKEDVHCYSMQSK

SMILES | Ki [1] [nM] | other results
Oc1cc2cc(O)c(O)cc2c(Cc2ccc(O)c(O)c2)n1 | 29 | 
COc1ccc(C(=O)c2[nH]c(=O)cc3cc(OC)c(OC)cc23)cc1OC | > 10000 | 
O=C(c1ccc(O)c(O)c1)c1nccc2cc(O)c(O)cc12 | 58 | 
CCOC(=O)c1cc2cc(OC)c(OC)cc2c(C(=O)c2ccc(OC)c(OC)c2)n1 | > 10000 | 
O=C(O)c1cc2cc(O)c(O)cc2c(C(=O)c2ccc3c(c2)OCO3)n1 | 70 | 
O=C(O)c1cc2cc(O)c(O)cc2c(C(=O)c2cccc3ccccc23)n1 | 27 | 
COc1cc2cc(C(=O)O)nc(C(=O)c3ccc(O)c(O)c3)c2c(Br)c1O | 140 | 
COc1ccc(C(=O)c2nc(C(=O)O)cc3cc(OC)c(OC)cc23)cc1O | > 10000 | 
COc1ccc(C(=O)c2nc(C(=O)O)cc3cc(OC)c(O)cc23)cc1O | 320 | 
O=C(O)c1cc2cc(O)c(O)cc2c(Cc2ccc(O)c(O)c2)n1 | 7.5 | 
O=C(O)c1cc2cc(O)c(O)cc2c(C(=O)c2ccc3ccccc3c2)n1 | 13 | 
COc1cc2c(C(=O)c3ccc(O)c(O)c3)nc(C(=O)O)cc2c(Br)c1O | 70 | 
O=C(O)c1cc2cc(O)c(O)cc2c(C(=O)c2ccc(Cl)cc2Cl)n1 | 44 | 
O=C(c1ccc(O)c(O)c1)c1nc(O)cc2cc(O)c(O)cc12 | 28 | Ki [2]: 84.6 nM; Ki [3]: 34.2 nM; Ki [4]: 6.23 nM; Ki [5]: 20.9 nM; Ki [6]: 17.1 nM
COc1cc2cc(C(=O)O)nc(C(=O)c3ccc(O)c(O)c3)c2cc1OC | > 10000 | 
O=C(O)c1cc2cc(O)c(O)cc2c(C(=O)c2ccc(O)c(O)c2)n1 | 5.6 | Ki [2]: 23.6 nM; Ki [3]: 5.07 nM; Ki [4]: 1.04 nM; Ki [5]: 5.2 nM; Ki [6]: 2.07 nM
